From ChEMBL document CHEMBL1649253, “New approach for drug susceptibility testing: monitoring the stress response of mycobacteria” (2009)
In brackets after ≈: the same amount, converted by molar mass.

Columns and labels:
[1] = tested on: Mycobacterium tuberculosis; experiment: Antibacterial activity against Mycobacterium tuberculosis H37Ra by broth microdilution method; assay type: functional
Outline: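 Broth microdilution in supplemented 7H9 (complete) medium with twofold drug dilutions. Inoculum 10^6 CFU/ml from cultures grown at 37°C to mid- or late-log phase. Incubated 21 days at 37°C, then turbidity inspected by eye against drug-free controls. MIC is the lowest concentration with no visible growth.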

[2] = tested on: Mycobacterium tuberculosis; experiment: Antibacterial activity against Mycobacterium tuberculosis H37Ra by 7H9 broth dilution method; assay type: functional
[3] = tested on: Mycobacterium tuberculosis; experiment: Antibacterial activity against Mycobacterium tuberculosis H37Ra by 7H10 agar plate method; assay type: functional
[4] = tested on: Mycobacterium tuberculosis; experiment: Antibacterial activity against Mycobacterium tuberculosis H37Ra by BACTEC method; assay type: functional
[5] = tested on: Mycobacterium tuberculosis; experiment: Antibacterial activity against Mycobacterium tuberculosis H37Ra by 7H11 agar plate method
[6] = tested on: Mycobacterium tuberculosis; experiment: Antibacterial activity against Mycobacterium tuberculosis H37Ra by BACTEC MGIT 960 method; assay type: functional

Structure (SMILES)	MIC [1] [µg/mL]	MIC [2] [µg/mL]	MIC [3] [µg/mL]	MIC [4] [µg/mL]	MIC [5] [µg/mL]	MIC [6] [µg/mL]
CC[C@@H](CO)NCCN[C@@H](CC)CO [ETHAMBUTOL]	5 (≈ 24.5 µM)	2 (≈ 9.79 µM)	5 (≈ 24.5 µM)			
CO[C@H]1/C=C/O[C@@]2(C)Oc3c(C)c(O)c4c(O)c(c(/C=N/N5CCN(C)CC5)c(O)c4c3C2=O)NC(=O)/C(C)=C\C=C\[C@H](C)[C@H](O)[C@@H](C)[C@@H](O)[C@@H](C)[C@H](OC(C)=O)[C@@H]1C [RIFAMPIN]	0.2 (≈ 0.243 µM)	0.125 (≈ 0.152 µM)	0.2 (≈ 0.243 µM)	0.25 (≈ 0.304 µM)		
NNC(=O)c1ccncc1 [ISONIAZID]	0.2 (≈ 1.46 µM)	0.25 (≈ 1.82 µM)	0.2 (≈ 1.46 µM)	0.03 (≈ 0.219 µM)		
NC(=O)c1cnccn1 [PYRAZINAMIDE]	50 (≈ 406 µM)				50 (≈ 406 µM)	20 (≈ 162 µM)
